Experimental data of several laboratories.
Each line is one published result; the experiments were not run side by side.
JAK3 JH1: Tyrosine-protein kinase JAK3, JH1 (JAK3, Homo sapiens, UniProt P52333)
JAK3: Tyrosine-protein kinase JAK3 (JAK3, Homo sapiens, UniProt P52333)

SMILES	target	test	conditions	measurement	result
Nc1ncc(-c2nc(N3CCOCC3)nc(N3CCOCC3)n2)c(C(F)F)n1	JAK3 JH1	binding, competition with immobilised ligand	10 µM	remaining binding	46%
C#Cc1n[nH]c2c(-c3cn(C(C)c4ccccn4)c(=O)[nH]c3=O)cc(F)cc12 (stereo not shown)	JAK3	enzyme activity, inhibitor	1 µM	inhibition	-4.9%
CC(C)(C)c1cc(C=C(C#N)C#N)cc(Br)c1O	JAK3	enzyme activity, inhibitor	0.5 µM	remaining activity	110%
Cn1cncc1[C@@](O)(COc1ccc(C#N)cc1-c1ccc(OC(F)(F)F)cc1)c1ccc(C#N)cc1	JAK3 JH1	cell-free assay, competition with immobilised ligand	1 µM	remaining binding	100%
Cn1cc(-c2cccc(N3CCc4c(sc5c4CC(C)(C)C5)C3=O)c2CO)cc(Nc2ccncn2)c1=O	JAK3	enzyme activity, inhibitor	1 µM	inhibition	-4%
C#Cc1n[nH]c2c(-c3cn([C@@H](C)c4ccccc4)c(=O)[nH]c3=O)cc(F)cc12	JAK3	enzyme activity, inhibitor	0.1 µM	inhibition	-12.1%
O=c1[nH]c2ccccc2n1C1CCN(Cc2ccc(-c3[nH]c4cc5ncnc5cc4nc3-c3ccccc3)cc2)CC1	JAK3	cell-free assay	0.5 µM	remaining signal	100%
Cn1cc(-c2cc(F)cc(N3CCn4c(cc5c4CCCC5)C3=O)c2CO)cc(Nc2ccc(N3CCN(C4COC4)CC3)cn2)c1=O	JAK3	enzyme activity, inhibitor	0.1 µM	inhibition	2%
COc1ncccc1-c1cnn2ccc(N3CCN(C(=O)OC(C)C)CC3)nc12	JAK3	binding, competition with immobilised ligand	1 µM	remaining binding	71%
Cc1nn(C)cc1-c1nc2c(N3CCN(Cc4ccc(Cl)cc4)CC3)c(Cl)cnc2[nH]1	JAK3 JH1	binding, competition with immobilised ligand	1 µM	remaining binding	0.85%
